HIV Env fusion: blocks HIV Env-driven cell-cell fusion; HeLa-JRFL Env/CEM21 cell fusion, luciferase; inhibition, % at 12.3 µM; actives 1.1% (n = 360,000); AID 651610;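 active = mean replicate inhibition score of at least 50 and every replicate individually at or above 50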;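 note: 0% = plate neutral controls and 100% = maraviroc near 300 nM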
F508del corr: correctors of CFTR F508del function in bronchial epithelial cells; CFBE cells, YFP halide quenching; stimulated with forskolin plus potentiator P3; % fluorescence drop versus neutral controls; activity (quench increase), % at 7.58 µM; actives 0.36% (n = 350,000);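 active = mean added fluorescence quench of at least 8% versus neutral control, with both replicates also reaching 8%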;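 note: cells transiently co-express mutant CFTR-F508del with the halide-sensitive YFP; corrector assay measuring rescue of mutant channel to the surface after 24 h compound exposure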
E-selectin induc: E-selectin induction on HUVECs. AID 686992. P16581. activation, % at 7.58 µM. HUVEC E-selectin immunofluorescence imaging; normalized: neutral wells 0, TNF-alpha wells 100. actives 0.37% (n = 260,000);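 active = mean E-selectin-positive cell signal at least 10% of the positive control, reached in at least 60% of replicates, without over 20% cell loss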
Target sequence (P16581 whole entry, looked up): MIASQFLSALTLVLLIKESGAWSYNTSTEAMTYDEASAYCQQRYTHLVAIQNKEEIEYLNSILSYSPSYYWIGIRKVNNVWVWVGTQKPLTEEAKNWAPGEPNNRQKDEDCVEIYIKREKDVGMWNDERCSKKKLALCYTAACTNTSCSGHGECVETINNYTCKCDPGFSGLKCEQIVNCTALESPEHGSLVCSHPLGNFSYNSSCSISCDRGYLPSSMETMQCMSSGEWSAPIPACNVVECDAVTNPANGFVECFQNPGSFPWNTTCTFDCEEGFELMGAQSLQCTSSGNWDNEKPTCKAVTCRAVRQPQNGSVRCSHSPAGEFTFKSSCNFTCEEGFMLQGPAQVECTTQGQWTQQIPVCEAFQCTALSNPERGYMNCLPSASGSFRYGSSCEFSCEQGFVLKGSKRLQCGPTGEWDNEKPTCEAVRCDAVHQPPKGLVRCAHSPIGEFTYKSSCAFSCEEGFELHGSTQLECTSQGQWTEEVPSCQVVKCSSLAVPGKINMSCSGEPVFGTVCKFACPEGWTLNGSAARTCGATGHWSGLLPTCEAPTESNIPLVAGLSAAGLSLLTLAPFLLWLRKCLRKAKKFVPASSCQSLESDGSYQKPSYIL
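assay system = HUVEC, human umbilical vein endothelial cells | input = 3,000 HUVEC seeded per well | medium = EGM-2 growth medium on 0.1% gelatin-coated wells | dosing = one compound dose added by pin transfer | signal = immunofluorescence imaging | read-out basis = % PE-positive cells | control set = TNF-alpha, DMSO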
FGF22 binding-1: shifts melting point of recombinant human FGF22; recombinant FGF22 thermal shift, SYPRO orange fluorescence; percent of sucrose octasulfate shift, DMSO zero; activity (Tm shift, normalised), % at 9.99 µM; actives 1.5% (n = 340,000);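 active = mean Tm shift, scaled 0 neutral to 100 positive control, at about 1.3% or above, every replicate too, limit read from the data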
S100A4 MyoIIA: inhibitors of human S100A4 binding to myosin IIA peptide | P26447 | S100A4/TAMRA-MyoIIA peptide fluorescence polarization | inhibition, % at 10.7 µM | actives 0.14% (n = 360,000) | AID 652163;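 active = mean inhibition of at least 70% across replicates, with every replicate also reaching that level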
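Assay system: human S100A4 monomer with TAMRA-labelled myosin IIA peptide / Buffer or medium: Calcium-containing HEPES buffer, pH 7.2 / Reagent: TAMRA-labelled myosin IIA heavy-chain peptide probe, 5 nM / Compound: one dose per compound / Timing: polarization read 5 min after assay mix addition, stable 5–60 min / Benchmarks: neutral control DMSO, positive control TFP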
FGF22 binding-2: binds human FGF22 shifting its melting temperature; shares compounds with FGF22 binding-1; thermal shift activity, °C (ΔTm) at 38 µM; recombinant FGF22 thermal shift, SYPRO orange fluorescence; actives 2% (n = 1,000); AID 720646;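 active = fitted rise in melting shift crosses a set limit at or below the top valid dose tested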
TSA no protein: compound-only SYPRO artifact for FGF22 binders; shares compounds with FGF22 binding-1; compound-only SYPRO orange thermal shift counter-screen, no protein; AC50, µM (titrated, usually from 38 µM); actives 2% (n = 1,000);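 active = rising signal whose fitted curve reaches the 0.54 level within the top valid dose, showing a melting point, actives reach about 13 µM in these data; inactive = the rest, including activity in the opposite direction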; note: value is where the raw curve crosses a fixed level and not half-maximal
Numbers without * were called inactive; i = inactive; nt = no result given; ! = not active in a repeat; [ ] = remark or other dose. Shown are actives, neighbours in structure and some others; about 2.7% of the full set was active somewhere.

SMILES	HIV Env fusion	F508del corr	E-selectin induc	FGF22 binding-1	S100A4 MyoIIA	FGF22 binding-2	TSA no protein
COc1ccc(-c2ccc([C@@H]3[C@@H](CO)N4CCCCN(C(=O)c5ccc(F)cc5)C[C@@H]34)cc2)cc1	nt	-1	-1	34*	-2	0.089[42 µM]	9µM*
CC(C)C(c1nnnn1CCc1ccccc1)N1CCSCC1 (stereo not given)	-1	-2	nt	3.1*	2	0.032	i
CC=Cc1ccc2n(c1=O)C[C@@H]1[C@@H](CO)[C@H](C(=O)NC3CCCC3)N(Cc3ccncc3)[C@H]21 (mixture of isomers)	nt	nt	0	0	11	nt	nt
C[C@H]1CN([C@@H](C)CO)C(=O)c2cc(NS(=O)(=O)c3ccccc3)ccc2O[C@@H]1CN(C)C	1[16.7 µM]	0	nt	1.4*	-1	0.038	i
C[C@H](CO)N1C[C@H](C)[C@@H](CN(C)C(=O)CN(C)C)Oc2cc(C#Cc3cccnc3)ccc2S1(=O)=O	7[16.7 µM]	-2	0	1	-76	nt	nt
O=C(CSc1ncnc2scc(-c3ccccc3)c12)NC1CCS(=O)(=O)C1 (stereo not given)	2	-1	2	0	11	nt	nt
COc1ccc(C(=O)N2C[C@@H]3[C@H](c4ccccc42)[C@@H](CO)N3Cc2ccccc2)cc1	nt	-2	0	1.3*	-4	0.12[42 µM]	i
Cc1ccc(NC(=O)CN(C)C(C)C(=O)Nc2ccc(S(=O)(=O)N3CCCC3)cc2)cc1 (stereo not given)	2	-1	2	13*	1	0.009	i
O=C(O)c1ccccc1/C=N/Nc1ccc(S(=O)(=O)N2CCOCC2)cc1[N+](=O)[O-]	-4	3	nt	0	-3	nt	nt
C[C@H](CO)N1C[C@H](C)[C@@H](CN(C)C(=O)OCc2ccccc2)OCc2cn(nn2)CCCC1=O	-183	-4	nt	17*!	-2	0.091	i
C[C@H]1CN([C@@H](C)CO)C(=O)c2cccc(NC(=O)Nc3ccc4c(c3)OCO4)c2O[C@H]1CN(C)S(=O)(=O)c1cn(C)cn1	nt	4	0	1.6*	1	-0.079	i
COc1ccc2c3c([nH]c2c1)[C@@H](CO)N(Cc1ccccc1F)CC31CCN(C)CC1	nt	1	0	0	-10	nt	nt
O=C(C(=O)N1CCN(C/C=C/c2ccccc2)CC1)c1ccccc1	7	2	-7	15*	-5	0.073	i
O=C(C[C@@H]1CC[C@H]2[C@@H](COC[C@@H](O)CN2S(=O)(=O)c2cccc(F)c2)O1)Nc1ccccc1	nt	0	0	2.3*	nt	-1.1	i
Cc1cccc(Cl)c1NC(=O)N1CCCN(c2nc3ccc(Cl)cc3s2)CC1	10	nt	nt	0	-14	nt	nt
C[C@@H]1CN([C@@H](C)CO)C(=O)c2cc(-c3cccnc3)cnc2O[C@@H]1CN(C)C	-41[16.7 µM]	-1	0	0	-6	nt	nt
CO/N=C/C=C1/N(C)c2ccccc2C1(C)C	-2	0	0	0	-3	nt	nt
Cc1noc(C)c1S(=O)(=O)N(C)C[C@@H]1Oc2ccc(NS(=O)(=O)c3ccc(F)cc3)cc2CC(=O)N([C@H](C)CO)C[C@@H]1C	4[16.7 µM]	2	0	0	6	nt	nt
Cc1ccccc1S(=O)(=O)N[C@H]1CC[C@H](CCn2cc(-c3ccccc3)nn2)O[C@@H]1CO	-2[16.7 µM]	-1	0	0	7	nt	nt
CCNC(=O)C1(C)CCCN(C(=O)C2(c3ccc(Cl)cc3)CCCC2)C1 (stereo not given)	14	4	0	1.6*	2	0.037	i
O=C(CCc1c[nH]c2ccccc12)Nc1ccc(Oc2cccnc2)cc1	-62	-2	1	1.5*	1	-0.17	i
O=[N+]([O-])c1ccc(S(=O)(=O)Nc2nnc(C(F)(F)F)s2)cc1	-17	0	0	1.5*	-1	-0.06	i
C[C@@H]1CCCCO[C@@H](CN(C)S(C)(=O)=O)[C@@H](C)CN([C@@H](C)CO)C(=O)c2cc(N(C)C)ccc2O1	3[16.7 µM]	-2	0	nt	nt	nt	nt

Bioassay records (PubChem BioAssay)
